The text below walks through data of ChEMBL document CHEMBL4715691, “Synthesis of Triphenylethylene Bisphenols as Aromatase Inhibitors That Also Modulate Estrogen Receptors” (J Med Chem, 2016).

The target in experiment [1] is T1, Estrogen receptor (Homo sapiens) (UniProt P03372).
T1 sequence (whole entry): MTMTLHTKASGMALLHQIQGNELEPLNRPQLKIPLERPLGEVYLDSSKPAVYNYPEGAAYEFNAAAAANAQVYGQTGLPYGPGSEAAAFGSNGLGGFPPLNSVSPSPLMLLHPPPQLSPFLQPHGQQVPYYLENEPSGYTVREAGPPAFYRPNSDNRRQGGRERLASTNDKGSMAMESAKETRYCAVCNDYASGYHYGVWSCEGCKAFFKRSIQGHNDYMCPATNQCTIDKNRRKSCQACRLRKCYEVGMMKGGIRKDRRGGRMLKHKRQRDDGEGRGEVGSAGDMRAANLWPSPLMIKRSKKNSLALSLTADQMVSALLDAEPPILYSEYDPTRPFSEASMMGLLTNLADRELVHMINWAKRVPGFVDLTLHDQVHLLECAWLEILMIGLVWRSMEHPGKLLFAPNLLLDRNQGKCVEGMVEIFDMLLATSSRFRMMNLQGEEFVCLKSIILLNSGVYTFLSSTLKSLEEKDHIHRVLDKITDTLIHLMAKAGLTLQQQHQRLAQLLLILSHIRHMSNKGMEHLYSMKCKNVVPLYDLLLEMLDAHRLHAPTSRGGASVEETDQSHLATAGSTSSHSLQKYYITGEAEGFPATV
As to the kind of experiment: Displacement of ES2 from recombinant human ER-alpha at 100 uM incubated for 2 hrs by fluorescence based assay relative to control. The method in brief: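 Fluorescence polarization competition: test compound at 100 μM, 9 nM ES2 with 30 nM recombinant human ER-α in ES2 screening buffer (100 mM potassium phosphate, 100 µg/mL BGG, 0.02% NaN₃). Incubated 2 h protected from light, ex/em 485/530. Percent of remaining polarization versus vehicle control. Means of at least three experiments.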

The target in experiment [2] is Estrogen receptor beta (Homo sapiens) (UniProt Q92731). As to the kind of experiment: Displacement of ES2 from recombinant human ER-beta at 100 uM incubated for 2 hrs by fluorescence based assay relative to control. The method in brief:
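Fluorescence polarization competition: test compound at 100 μM, 9 nM ES2 with 20 nM recombinant human ER-β in ES2 screening buffer (100 mM potassium phosphate, 100 µg/mL BGG, 0.02% NaN₃). Incubated 2 h protected from light, ex/em 485/530. Percent of remaining polarization versus vehicle control. Means of at least three experiments.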

Experiment [3] concerns MCF7. In words: Selective estrogen receptor modulator activity in human MCF7 cells assessed as E2-induced progesterone receptor mRNA expression level at 1 uM incubated for 24 hrs by real time PCR analysis (reference value: 100%). It counts as cell-based. To be noted: filed as modulator. The method in brief:
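MCF-7 cells grown in MEM with 10% FBS, then held 72 h in charcoal-stripped FBS. […] Genomic DNA removed, RNA extracted, PGR mRNA measured by real-time PCR (40 cycles) from Ct values.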
A general note: Real-time PCR tracks product formation cycle by cycle.

The subject of experiment [4] is MCF7. In words: Antagonist activity at estrogen receptor in human MCF7 cells assessed as E2-induced progesterone receptor mRNA expression level at 1 uM incubated for 24 hrs by real time PCR analysis (reference value: 100%). Also on record: scale not given: the % may be the effect or the level left. The class given is cell-based. To be noted: filed as antagonist. The method in brief:
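ER-positive MCF-7 cells grown in MEM with 10% FBS, 37 °C, 5% CO2, then preconditioned 72 h in charcoal-stripped FBS. […] RNA extracted after genomic DNA removal; PGR mRNA quantified by real-time PCR from threshold cycle, 40 cycles.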

The structures appear in SMILES notation.

Estrogen receptor beta (Homo sapiens), sequence (Q92731 whole entry): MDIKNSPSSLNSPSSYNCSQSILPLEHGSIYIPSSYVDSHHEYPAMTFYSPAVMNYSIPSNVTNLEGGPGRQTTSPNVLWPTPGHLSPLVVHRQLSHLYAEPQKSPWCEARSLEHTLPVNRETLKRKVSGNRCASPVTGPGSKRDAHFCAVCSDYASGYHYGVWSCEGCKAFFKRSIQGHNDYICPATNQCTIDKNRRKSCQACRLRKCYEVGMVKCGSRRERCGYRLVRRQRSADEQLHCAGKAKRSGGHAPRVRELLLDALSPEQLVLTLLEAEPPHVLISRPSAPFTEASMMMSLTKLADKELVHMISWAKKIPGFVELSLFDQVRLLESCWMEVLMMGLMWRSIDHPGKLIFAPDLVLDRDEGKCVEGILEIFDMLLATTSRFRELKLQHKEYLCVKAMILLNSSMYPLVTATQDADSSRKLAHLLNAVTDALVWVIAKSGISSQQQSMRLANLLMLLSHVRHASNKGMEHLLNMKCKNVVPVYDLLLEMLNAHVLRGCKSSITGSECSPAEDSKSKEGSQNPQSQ

Usually inhibition stands for the change of the read-out against control, counted positive when it falls. Turning to `Oc1ccc(C(=C(Cn2cnnc2)c2ccc(O)c(F)c2)c2ccc(O)cc2)cc1`, the inhibition in experiment [1] and in experiment [2] was 0% throughout.

Turning to `Nc1ccc(C(Cn2ccnc2)=C(c2ccc(O)cc2)c2ccc(O)cc2)cc1`, the inhibition in experiment [1] (filed as modulator) and in experiment [2] (filed as modulator) was above 90% throughout. In addition, the Activity in experiment [3] was 26%.

Take `Oc1ccc(C(Cn2cncn2)=C(c2ccc(O)cc2)c2ccc(O)cc2)cc1`: the inhibition in experiment [1] (filed as modulator) turned out to be 45%; in experiment [2] (filed as modulator), 40%.

`N#CCC(=C(c1ccc(O)cc1)c1ccc(O)cc1)c1ccc(O)c(F)c1`: the inhibition in experiment [1] and in experiment [2] was 0% throughout.

Consider `Nc1cccc(C(Cn2ccnc2)=C(c2ccc(O)cc2)c2ccc(O)cc2)c1`, for which the inhibition in experiment [1] (filed as modulator) was found to be 60%; in experiment [2] (filed as modulator) it was 71%.

`Oc1ccc(C(=C(Cn2ccnc2)c2ccccc2)c2ccc(O)cc2)cc1`: the inhibition in experiment [1] (filed as modulator) and in experiment [2] (filed as modulator) was above 90% in each case. Moreover, the Activity in experiment [3] was found to be 26%.

For `Oc1ccc(C(=C(Cn2cncn2)c2ccc(O)c(F)c2)c2ccc(O)cc2)cc1`, the inhibition in experiment [1] was found to be 2%; in experiment [2], 0%.

`CCC(=C(c1ccc(O)cc1)c1ccc(O)cc1)c1ccccc1`: the inhibition in experiment [1] (filed as modulator) was 80%; in experiment [2] (filed as modulator), above 90%.

Regarding `N#CCC(=C(c1ccc(O)cc1)c1ccc(O)cc1)c1ccc(N)cc1`, the inhibition in experiment [1] and in experiment [2] was 0% each time.

Consider `Oc1ccc(C(Cn2cnnc2)=C(c2ccc(O)cc2)c2ccc(O)cc2)cc1`, for which the inhibition in experiment [1] (filed as modulator) and in experiment [2] (filed as modulator) was above 90% throughout.

`Oc1ccc(C(Cn2ccnc2)=C(c2ccc(O)cc2)c2ccc(O)cc2)cc1`: the inhibition in experiment [1] (filed as modulator) and in experiment [2] (filed as modulator) was above 90% in each case. The Activity in experiment [3] was found to be 26%.

With `CC/C(=C(\c1ccc(O)cc1)c1ccc(OCCN(C)C)cc1)c1ccccc1`, in experiment [4], the Activity stood at 10%.

In the case of `Oc1ccc(C(=C(Cn2cncn2)c2ccccc2)c2ccc(O)cc2)cc1`, the inhibition was 12% in experiment [1] and 33% in experiment [2].

With `N#CCC(=C(c1ccc(O)cc1)c1ccc(O)cc1)c1ccccc1`, the inhibition in experiment [1] (filed as modulator) amounted to 56%; in experiment [2] (filed as modulator), 49%.

Consider `Oc1ccc(C(=C(Cn2ccnc2)c2cccc(O)c2)c2ccc(O)cc2)cc1`, for which the inhibition in experiment [1] is 0%; in experiment [2], 29%.

Take `Nc1ccc(C(Cn2cncn2)=C(c2ccc(O)cc2)c2ccc(O)cc2)cc1`: the results for the inhibition in experiment [1] and in experiment [2] were 0% and 2%, respectively.

Regarding `CCC(=C(c1ccc(O)cc1)c1ccc(OCCN)cc1)c1ccccc1`, in experiment [4], the Activity stood at 33%.

Turning to `Oc1ccc(C(=C(Cn2ccnc2)c2ccc(O)c(F)c2)c2ccc(O)cc2)cc1`, the inhibition in experiment [1] (filed as modulator) and in experiment [2] (filed as modulator) was above 90% throughout. Besides, the Activity in experiment [3] was 26%.

Turning to `N#CCC(=C(c1ccc(O)cc1)c1ccc(O)cc1)c1ccc(O)cc1`, the inhibition stood at 0% in experiment [1] and 3% in experiment [2].

With `Nc1ccc(C(Cn2cnnc2)=C(c2ccc(O)cc2)c2ccc(O)cc2)cc1`, the inhibition in experiment [1] stood at 13%; in experiment [2] it was 36%.
